Data set [1] is described as follows: Evaluated for Pharmacokinetic property: Area under the curve. Also on record: concentration or dose not given beside the values. The format is ADME.
For data set [2], the species on record is Mesocricetus auratus. The experiment in a line: Evaluated for percentage inhibition of 5-HIAA formation in isolated Hamster Liver Mitochondria at the 9 uM.
The next data set has as its system Syrian golden hamster. Put plainly: Suppression of Hamster ethanol intake by 0.07 mmol o.d. i.p. The format is functional, Mesocricetus auratus. In a few lines:
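Male Syrian golden hamsters (80-120 g) at 23 °C on a 12/12-h cycle had free access to chow, water and 15% ethanol. Baseline was 6 days of daily ip saline with 0.5% DMSO. Then 0.07 mmol ip daily for 6 days. 24-h ethanol intake recorded. Mean ± SD of 4-6 hamsters.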

Data set [3] is described as follows: Evaluated for time required to reach maximum concentration in plasma. The format is ADME.
In data set [4] the test system is Aldehyde dehydrogenase, mitochondrial (Mesocricetus auratus). The experiment in a line: Accumulation of 5 HIAL in isolated Hamster Liver Mitochondria at 0.9 uM.
Data set [5] concerns the target Monoamine oxidase (Mesocricetus auratus). Put plainly: Inhibition of Hamster Liver mitochondrial Monoamine oxidase.
The subject of data set [6] is Aldehyde dehydrogenase, mitochondrial (Mesocricetus auratus). The experiment in a line: Accumulation of 5 HIAL in isolated Hamster Liver Mitochondria at 3 uM.
The test system is the same in data set [7]. The experiment in a line: Accumulation of 5 HIAL in isolated Hamster Liver Mitochondria at 0.3 uM.
Data set [8] shares this test system. Put plainly: Accumulation of 5 HIAL in isolated Hamster Liver Mitochondria at 9 uM.
For data set [9], the species on record is Mesocricetus auratus. Put plainly: Evaluated for the 5-HIAL accumulation in isolated Hamster Liver Mitochondria at the 3 uM.

The structures appear in SMILES notation.

The inhibition is how much of the control response was suppressed. As a reminder, the Tmax is the time from dosing to the highest level. With `O=c1c(-c2ccc(O)cc2)coc2cc(O)ccc12` [DAIDZEIN], the AUC in data set [1] came out at 130 nM hr ml. The inhibition in the data set filed under Mesocricetus auratus [2] came to 80.6%. In the data set on Syrian golden hamster, this compound came in with a Suppression of 22%. Further, the Tmax in data set [3] was determined as 1 h.

Turning to `O=C(O)CCCCCOc1ccc2c(=O)c(-c3ccc(O)cc3)coc2c1`, the AUC in data set [1] is reported as 77 nM hr ml. This compound also registered a Suppression with Syrian golden hamster of 69%. In addition, the Tmax in data set [3] was 0.5 h.

In the case of `COc1ccc(-c2coc3cc(O)cc(O)c3c2=O)cc1` [BIOCHANIN], the AUC in data set [1] was determined as 99 nM hr ml. In the data set on Syrian golden hamster, this compound yielded a Suppression of 0%. In addition, the Tmax in data set [3] stood at 1 h.

A word on the IC50: it is the concentration that inhibits the measured activity by half. Consider `O=c1c(-c2ccc(O)cc2)coc2cc(OCCCCBr)ccc12`, for which, in data set [1], the AUC worked out at 68 nM hr ml. Further, the Control in data set [4] stood at 116%; in [6] it was 87.7%; in data set [7], 112%; in data set [8] it was 42.9%. The IC50 in data set [5] was 4000 nM. Further, the Suppression with Syrian golden hamster was found to be 14%. Moreover, in data set [3], the time of peak concentration (Tmax) amounted to 2 h.

As for `O=C(O)CCCCCCCCCCOc1ccc2c(=O)c(-c3ccc(O)cc3)coc2c1`, the AUC in data set [1] is recorded as 56 nM hr ml. The Suppression in the data set with Syrian golden hamster is 86%. The Tmax in data set [3] is 0.5 h.

The compound `C=CCOc1ccc2c(=O)c(-c3ccc(O)cc3)coc2c1` showed an AUC in data set [1] of 29 nM hr ml. The Control turned out to be 91% in data set [4], 56.1% in [6], 106% in data set [7] and 26.7% in [8]. The IC50 in [5] worked out at 450 nM. For the same compound, the Suppression in the data set with Syrian golden hamster stood at 0%. Also, the time of peak concentration (Tmax) in data set [3] was found to be 1 h.

For the compound `O=c1c(-c2ccc(O)cc2)coc2cc(O)cc(O)c12` [GENISTEIN], in data set [1], the AUC was determined as 134 nM hr ml. For the same compound, the Suppression in the data set with Syrian golden hamster is 0%. For the same compound, the time of peak concentration (Tmax) in data set [3] came to 1 h.

In [1], `O=c1c(-c2ccc(O)cc2)coc2cc(OCCCCCCBr)ccc12` had an AUC of 62 nM hr ml. For the same compound, the Control in [4] amounted to 112%; in [6], 108%; in data set [7] it was 144%; in [8] it was 74%. The IC50 in [5] amounted to 2000 nM. The compound also registered a Suppression with Syrian golden hamster of 29%. Besides, in data set [3], the Tmax was found to be 2 h.

In data set [1], `O=C(O)CCCCCCCCCOc1ccc2c(=O)c(-c3ccc(O)cc3)coc2c1` came in with an AUC of 73 nM hr ml. Also, the Control in data set [4] came out at 233%; in data set [6] it was 189%; in data set [7], 234%; in [8], 129%. In addition, the IC50 in data set [5] was determined as 10000 nM. Moreover, the Suppression in the data set with Syrian golden hamster was 84%. For the same compound, the Tmax in [3] was 0.5 h.

`O=c1c(-c2ccc(O)cc2)coc2cc(O[C@@H]3O[C@H](CO)[C@@H](O)[C@H](O)[C@H]3O)ccc12` [DAIDZIN] had an AUC in [1] of 120 nM hr ml. The Suppression with Syrian golden hamster is listed as 62%. In data set [3], the Tmax is 1 h.

In data set [1], `O=c1c(-c2ccc(O)cc2)coc2cc(OCCCBr)ccc12` returned an AUC of 73 nM hr ml. Besides, the Control in [4] turned out to be 57.8%; in [6], 34.7%; in data set [7], 75.8%; in [8], 20.5%. Moreover, in data set [5], the IC50 stood at 150 nM. Moreover, the Suppression in the data set on Syrian golden hamster came to 0%. For the same compound, the Tmax in data set [3] came out at 2 h.

As for `O=c1cc(-c2ccccc2)oc2c(O)c(O)ccc12` [7,8-DIHYDROXYFLAVONE], the AUC in data set [1] was found to be 111 nM hr ml. The Suppression with Syrian golden hamster worked out at 0%. The Tmax in [3] was found to be 0.5 h. In addition, the Control in the data set filed under Mesocricetus auratus [9] is 79.1%.

In [1], `CCOc1ccc2c(=O)c(-c3ccc(O)cc3)coc2c1` came in with an AUC of 38 nM hr ml. Moreover, the Control in [4] worked out at 62.9%; in data set [6], 34.3%; in [7], 88.6%; in [8], 17.8%. In addition, in data set [5], the IC50 was determined as 300 nM. For the same compound, in the data set with Syrian golden hamster, the Suppression is recorded as 0%. The time of peak concentration (Tmax) in [3] is 1 h.

As to `O=c1cc(-c2ccccc2)oc2cc(O)cc(O)c12` [CHRYSIN], the AUC in data set [1] was found to be 110 nM hr ml. In the data set on Syrian golden hamster, the Suppression is given as 0%. Further, in [3], the Tmax turned out to be 1 h.

With `O=C(O)CCCCCCOc1ccc2c(=O)c(-c3ccc(O)cc3)coc2c1`, the AUC in [1] was found to be 68 nM hr ml. Also, the Control came to 265% in data set [4], 228% in data set [6], 310% in data set [7] and 192% in data set [8]. The IC50 in data set [5] was 2100 nM. In the data set with Syrian golden hamster, this compound came in with a Suppression of 69%. Further, in data set [3], the Tmax was 0.5 h.

For the compound `O=c1c(-c2ccc(O)cc2)coc2cc(OCCC3OCCCO3)ccc12`, in data set [1], the AUC turned out to be 99 nM hr ml. Besides, the Control in [4] amounted to 176%; in data set [6], 141%; in [7] it was 165%; in data set [8] it was 86.1%. In [5], this compound came in with an IC50 of 7000 nM. The Suppression with Syrian golden hamster stood at 32%. Further, the Tmax in data set [3] is 0.5 h.

`O=c1c(-c2ccc(O)cc2)coc2cc(OCC(O)CO)ccc12` (stereo not drawn) came in with an AUC in data set [1] of 141 nM hr ml. The Control in data set [4] is 97.5%; in [6], 63%; in [7], 112%; in data set [8], 30.5%. This compound also came in with an IC50 in [5] of 1700 nM. The Suppression in the data set on Syrian golden hamster is 0%. Further, the time of peak concentration (Tmax) in data set [3] worked out at 0.5 h.

Values taken from ChEMBL document CHEMBL1133504 (J Med Chem, 2000).
